Experiment [1] in a line: inhibitors of TNFa-induced NFkB p65 translocation, primary screen, imaging, HUVEC, MLSMR starter and 10KST1 sets (AID 438;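 active = inhibition above 20% together with a positive visual image hit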;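 note: compound added about 3h40 before a 20 min TNFalpha stimulation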;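 for inhibition: signal is the nuclear over cytoplasmic p65 intensity ratio per well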). The conditions noted are these: HUVEC TNFa-induced p65 nuclear translocation; cell count: measured here: nuclei count (cytotoxicity indicator), at 2.08 µM; inhibition: at 2 µM, stronger effect = higher value, 0% TNFa-plus-vehicle, 100% no-TNFa wells.
The nature of experiment [2]: reduction of polyQ htt aggregates in cells – imaging, exon1htt(103Q)mCFP cells, high-content imaging, primary screen (AID 483;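 active = visual image review flags a hit and inhibition of aggregation exceeds 20%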;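 note: compound exposure lasted 3 days before fixation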;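 for nuclei count: percent of the per-plate median nuclei count of sample wells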). The conditions noted are these: exon1htt(103Q)mCFP cell line, aggregate imaging, at 2 µM; inhibition of aggregation: stronger effect = higher value; nuclei count: measured here: cell count, toxicity.
Experiment [3] in a line: endothelial E-selectin expression blockers – imaging, HUVEC, immunofluorescence, MLSMR starter and 10KST1 sets, primary screen (AID 487;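 active = visually confirmed hit in the image check and inhibition above 20%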;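 for inhibition: signal is fraction of cell area covered by stained E-selectin grains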;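 for nuclei count: 100% = median nuclei count of all wells on the same plate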). The note with it: HUVEC TNFalpha-induced E-selectin immunofluorescence imaging, at 2 µM; inhibition: stronger effect = higher value; nuclei count: measured here: cell number, toxicity.
Experiment [4] concerns the target Voltage-gated potassium channel subunit beta-2 (Rattus norvegicus) (UniProt P62483). The experiment is described as follows: inhibitors of rat Kvbeta2 reductase activity – biochemical, NADPH fluorescence, primary screen (AID 622;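 active = fluorescence slope higher than the sample average by over 3 SD, cut at about -0.22 in these data, passing the limit was not always enough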;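 note: slope of raw intensity against log time taken from 70 to 1610 s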). The note with it: recombinant KvBeta, 4-cyanobenzaldehyde reduction, at 10 µM, stronger effect = higher value.
For experiment [5] the target is unchanged. The experiment is described as follows: enhancers of rat Kvbeta2 NADPH turnover – biochemical, NADPH fluorescence, primary screen (AID 623;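 active = NADPH fluorescence slope more negative than the mean of all samples by about 3 SD, 99.7% confidence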;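 note: fluorescence intensity change per second fitted from 20 to 320 s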). The note with it: Recombinant KvBeta, NADPH fluorescence decrease slope, 10 min; at 10 µM; stronger effect = lower value.
Experiment [6] deals with Muscarinic acetylcholine receptor M4 (Homo sapiens) (UniProt P08173). In words: M4-linked GIRK flux change, two-sided – cell-based, HEK293 M4/GIRK, thallium flux, BTC-AM, M4 allosteric agonist project, primary screen (AID 625;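 active = fluorescence slope after compound addition differing from the mean of all tested samples at 99.7% confidence, mostly higher but some lower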;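 note: thallium influx through GIRK channels coupled to M4 in HEK293 cells with BTC-AM dye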). The conditions noted are these: at 10 µM, actives lie on both sides. Put shortly: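 Material: HEK293 cells with M4 receptor and GIRK channels; Times: cells overnight at 37 °C, BTC-AM loading 1 h, reads 2 min total; Technique: kinetic BTC-AM fluorescence sampled at 1 Hz, 10 s pre-addition baseline; Read-out basis: slope over 15–24 s of trace normalized to starting intensity; Controls: carbachol positive, DMSO negative.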

Experiment [7] can be described thus: blockers of RIG-like receptor reporter activation – cell-based, Sendai virus stimulus, luciferase, 10K MLSCN set, TLR/RLR signaling modifier project, primary screen (AID 602276).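 Note: firefly luciferase from ISG56 promoter only with Renilla not read in this screen; 0% = Sendai virus plus DMSO and 100% = medium plus DMSO without virus.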 The conditions noted are these: HEK293 RL24 IRF3 luciferase reporter, at 10 µM, stronger effect = higher value.
A short description of experiment [8]: TLR3 IRF3 reporter activation blockers – cell-based, poly I:C stimulus, luciferase, 10K MLSCN set, primary screen (AID 602277;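 active = inhibition of the reporter signal at or above 50%; inactive = inhibition below 50%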). The note with it: HEK293-TLR3 RL24 IRF3 luciferase reporter, at 10 µM, stronger effect = higher value.

Active and inactive are the calls of the source.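 Rule for the calls, unless noted: active = inhibition at or above 50% at 10 µM; inactive = inhibition below 50%.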

Sequence of Voltage-gated potassium channel subunit beta-2 (Rattus norvegicus) (P62483 whole entry, looked up): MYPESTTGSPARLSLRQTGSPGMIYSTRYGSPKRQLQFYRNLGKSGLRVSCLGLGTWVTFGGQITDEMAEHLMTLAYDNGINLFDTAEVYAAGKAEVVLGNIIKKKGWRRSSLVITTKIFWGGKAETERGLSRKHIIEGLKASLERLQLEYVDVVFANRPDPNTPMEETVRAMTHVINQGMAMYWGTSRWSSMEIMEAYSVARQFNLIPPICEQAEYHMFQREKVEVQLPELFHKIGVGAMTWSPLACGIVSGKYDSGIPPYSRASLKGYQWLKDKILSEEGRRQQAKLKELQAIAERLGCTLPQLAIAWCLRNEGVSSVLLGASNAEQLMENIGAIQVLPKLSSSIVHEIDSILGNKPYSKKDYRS
Sequence of Muscarinic acetylcholine receptor M4 (Homo sapiens) (P08173 whole entry, looked up): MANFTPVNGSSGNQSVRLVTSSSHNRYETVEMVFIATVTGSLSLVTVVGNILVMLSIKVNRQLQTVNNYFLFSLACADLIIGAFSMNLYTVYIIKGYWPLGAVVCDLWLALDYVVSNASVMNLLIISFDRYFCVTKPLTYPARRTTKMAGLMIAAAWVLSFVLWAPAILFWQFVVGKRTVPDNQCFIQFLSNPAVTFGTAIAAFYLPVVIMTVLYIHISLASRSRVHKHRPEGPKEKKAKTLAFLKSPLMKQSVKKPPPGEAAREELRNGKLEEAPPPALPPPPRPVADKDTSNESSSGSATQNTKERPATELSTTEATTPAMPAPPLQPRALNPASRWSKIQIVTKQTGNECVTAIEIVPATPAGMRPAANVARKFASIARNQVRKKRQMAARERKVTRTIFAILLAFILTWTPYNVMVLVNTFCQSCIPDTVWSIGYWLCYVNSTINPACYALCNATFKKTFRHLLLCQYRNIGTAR

`CCn1ncc(C2=NOC(C(=O)NCc3ccc(Cl)cc3)C2)c1C` (stereo not given): in experiment [1], the cell count was 576. Moreover, the inhibition in experiment [1] was 13.4% (inactive); in experiment [3], -240% (inactive); in experiment [7], 2.33% (inactive); in experiment [8], 86.7% (active). The inhibition of aggregation in experiment [2] is -30.2% (inactive). Moreover, the nuclei count was determined as 36.3% in experiment [2] and 102% in experiment [3]. Besides, the fluorescence slope was -0.421 (inactive) in experiment [4] and 0.0055 (inactive) in experiment [6]. In addition, in experiment [5], the NADPH fluorescence slope was 2.6e-05 (inactive).
For the molecule `CN1C(=O)NC(NC(=O)C2CCCCC2)(C(F)(F)F)C1=O` (stereo not given), in experiment [1], the cell count is 650. Besides, the inhibition was 1.4% (inactive) in experiment [1], 3.3% (inactive) in experiment [3], 17% (inactive) in experiment [7] and 17.5% (inactive) in experiment [8]. Moreover, the inhibition of aggregation in experiment [2] was 0.6% (inactive). Further, the nuclei count in experiment [2] is 97.1%; in experiment [3], 99.5%. Moreover, the values for the fluorescence slope in experiment [4] and in experiment [6] were -0.579 (inactive) and 0.0049 (inactive), respectively. In addition, in experiment [5], the NADPH fluorescence slope was -2.4e-05 (inactive).
Turning to `O=S(=O)(c1ccc(OCC(O)CN2CCc3ccccc3C2)cc1)N1CCOCC1` (stereo not given), the cell count in experiment [1] is 749. The inhibition in experiment [1] was 1.6% (inactive); in experiment [3] it was -51.2% (inactive); in experiment [7] it was 15.9% (inactive); in experiment [8], 26.7% (inactive). The inhibition of aggregation in experiment [2] was 6.1% (inactive). The nuclei count in experiment [2] amounted to 114%; in experiment [3] it was 132%. Besides, the fluorescence slope was -0.549 (inactive) in experiment [4] and 0.00569 (inactive) in experiment [6]. In addition, the NADPH fluorescence slope in experiment [5] is 1.9e-05 (inactive).
Regarding `O=C(COC(=O)c1ccc(NS(=O)(=O)c2ccc3c(c2)OCCO3)cc1)NCC1CCCO1` (stereo not given), the cell count in experiment [1] is 424. The inhibition is -18.3% (inactive) in experiment [1], 1.1% (inactive) in experiment [3], 4.88% (inactive) in experiment [7] and 19.1% (inactive) in experiment [8]. Moreover, the inhibition of aggregation in experiment [2] was 11.2% (inactive). For the same molecule, the nuclei count came out at 69.5% in experiment [2] and 100% in experiment [3]. Besides, the fluorescence slope is -0.555 (inactive) in experiment [4] and 0.00638 (inactive) in experiment [6]. The NADPH fluorescence slope in experiment [5] was -3.4e-05 (inactive).
Take `COc1ccc(Cl)cc1NC(=O)COc1cccc(-n2cnnn2)c1`: in experiment [1], the cell count was 371. In addition, the inhibition in experiment [1] was 1.2% (inactive); in experiment [3], 10.9% (inactive); in experiment [7] it was 6.87% (inactive); in experiment [8], -12.1% (inactive). Moreover, the inhibition of aggregation in experiment [2] was 5.6% (inactive). In addition, the nuclei count in experiment [2] came to 102%; in experiment [3], 112%. Besides, the values for the fluorescence slope in experiment [4] and in experiment [6] were -0.528 (inactive) and 0.00451 (inactive), respectively. In experiment [5], the NADPH fluorescence slope is -1.9e-05 (inactive).
As for `CCC(=O)c1ccc(OCC(=O)N2CCc3cc(OC)c(OC)cc3C2)cc1`, in experiment [1], the cell count stood at 369. In addition, the inhibition was 10.8% (inactive) in experiment [1], 25.9% (inactive) in experiment [3], 3.27% (inactive) in experiment [7] and 12.3% (inactive) in experiment [8]. Further, the inhibition of aggregation in experiment [2] is 17.3% (inactive). Further, the nuclei count in experiment [2] is 91.3%; in experiment [3] it was 99.5%. The fluorescence slope in experiment [4] was -0.577 (inactive); in experiment [6], 0.00901 (inactive). In addition, in experiment [5], the NADPH fluorescence slope is -4.3e-05 (inactive).
As for `O=C(OCc1nnc(-c2ccccc2)o1)c1ccc(S(=O)(=O)NCc2ccco2)cc1`, in experiment [1], the cell count came out at 722. The inhibition in experiment [1] is -8.9% (inactive); in experiment [3], -51.8% (inactive); in experiment [7] it was -7.1% (inactive); in experiment [8], 2.67% (inactive). Further, the inhibition of aggregation in experiment [2] was -17.9% (inactive). The results for the nuclei count in experiment [2] and in experiment [3] were 89.7% and 113%, respectively. In addition, the fluorescence slope in experiment [4] is -0.458 (inactive); in experiment [6] it was 0.00635 (inactive). The NADPH fluorescence slope in experiment [5] is -0.000324 (inactive).
Regarding `O=C1CCCC2=C1C(c1ccsc1)CC(=O)N2c1ccccc1` (stereo not given), the cell count in experiment [1] was determined as 550. Also, the inhibition in experiment [1] is -11.1% (inactive); in experiment [3], -88.5% (inactive); in experiment [7], 15.9% (inactive); in experiment [8], 19.3% (inactive). Moreover, the inhibition of aggregation in experiment [2] is -6.3% (inactive). Besides, the nuclei count in experiment [2] was found to be 100%; in experiment [3], 95.1%. In addition, the values for the fluorescence slope in experiment [4] and in experiment [6] were -0.422 (inactive) and 0.00622 (inactive), respectively. Moreover, the NADPH fluorescence slope in experiment [5] was -0.000362 (inactive).
In the case of `CC(=O)c1nnn(-c2nc(N3CCCC3)nc(N(c3ccccc3)c3ccccc3)n2)c1C`, the cell count in experiment [1] turned out to be 558. In addition, the inhibition in experiment [1] was 8.9% (inactive); in experiment [3], 51.9% (inactive); in experiment [7], 15.9% (inactive); in experiment [8] it was 26.9% (inactive). Further, in experiment [2], the inhibition of aggregation was 2.6% (inactive). The results for the nuclei count in experiment [2] and in experiment [3] were 109% and 95.1%, respectively. For the same molecule, the fluorescence slope was -0.58 (inactive) in experiment [4] and 0.00803 (inactive) in experiment [6]. Moreover, the NADPH fluorescence slope in experiment [5] is -5.5e-05 (inactive).
Regarding `O=C(COc1ccc(S(=O)(=O)N2CCCC2)cc1Cl)NC1CC1`, the cell count in experiment [1] stood at 349. Further, the inhibition was 5.7% (inactive) in experiment [1], 21.6% (inactive) in experiment [3], 15.4% (inactive) in experiment [7] and 16.4% (inactive) in experiment [8]. Besides, the inhibition of aggregation in experiment [2] is -1.8% (inactive). Moreover, the nuclei count in experiment [2] stood at 58.7%; in experiment [3] it was 98.3%. The fluorescence slope in experiment [4] is -0.232 (inactive); in experiment [6], 0.007 (inactive). Also, the NADPH fluorescence slope in experiment [5] is -1.9e-05 (inactive).
